CXCR6 block: CXCR6 receptor inhibitors, primary screen, cell-based, beta-arrestin, luminescence, CHO-K1 PathHunter, 1536-well; 360,000 tested, 0.36% active; C-X-C chemokine receptor type 6 (Homo sapiens), O00574; inhibition, % at 20 µM; AID 602244, 2012; in the data active = inhibition above about 34%, passing the limit was not always enough;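 also: antagonist mode with CXCL16 agonist at 10 nM final; 0% = 10 nM CXCL16 with DMSO and 100% = unstimulated wells without agonist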
APJ antagonist: antagonists of human apelin receptor APJ, primary screen, CHO-K1 cells, beta-arrestin complementation, luminescence; P35414; inhibition, % at 20 µM; 330,000 tested, 0.32% active; AID 2521, 2010;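 active = inhibition above about 40% at 20 µM, limit read from the data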;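 also: cells challenged with 10 nM apelin-13 agonist together with compound; plate controls were apelin-13 plus DMSO wells for no effect and DMSO wells lacking apelin-13 for full effect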
Target sequence (P35414 whole entry, looked up): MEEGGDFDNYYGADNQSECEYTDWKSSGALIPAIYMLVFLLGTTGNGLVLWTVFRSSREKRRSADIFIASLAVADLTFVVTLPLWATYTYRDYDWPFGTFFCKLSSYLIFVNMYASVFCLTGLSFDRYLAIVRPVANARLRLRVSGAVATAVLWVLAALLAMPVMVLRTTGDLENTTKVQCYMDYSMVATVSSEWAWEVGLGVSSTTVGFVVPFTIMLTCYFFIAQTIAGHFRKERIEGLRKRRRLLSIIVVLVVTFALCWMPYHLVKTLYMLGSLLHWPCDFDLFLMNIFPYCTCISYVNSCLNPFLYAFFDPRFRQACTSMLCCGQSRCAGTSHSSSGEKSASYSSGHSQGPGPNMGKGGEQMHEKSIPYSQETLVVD
CCR6 antag: CCR6 receptor antagonists, primary screen, cell-based, CHO-K1, luminescence, beta-arrestin, uHTS; inhibition, % at 20 µM; CHO-K1 CCR6 PathHunter beta-arrestin, CCL20-stimulated; 340,000 tested, 0.49% active;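 active = compounds whose inhibition of the agonist-driven luminescence signal at 20 µM reaches about 50%, limit read from the data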;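 also: cells stimulated with CCL20 at 14 nM final; plate controls were DMSO with CCL20 for no effect and DMSO without agonist for full effect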
PKA-R1A activ: activators of PKA-R1A holoenzyme, primary screen, biochemical, fluorescence polarization, Cy5-IP20, bovine R1A, mouse PKAc. PKA-R1A dissociation; scaled: DMSO 0%, 113 µM cGMP 100%. activation, % at 11.4 µM. 340,000 tested, 0.083% active. AID 504707, 2011;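 active = percent activation above the mean of all tested compounds plus 3 SD, cut at about 19% in these data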;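 also: higher means more PKAc released from R1A so a rise in polarization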
APJ agonist: agonists of human apelin receptor APJ, primary screen, CHO-K1 cells, PathHunter beta-arrestin, luminescence; P35414; 330,000 tested, 0.11% active; activation, % at 20 µM; 0% DMSO wells, 100% apelin;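 active = activation more than six SD over the plate average, tested at 20 µM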;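 also: 0% = DMSO alone and 100% = apelin-13 at 10 nM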
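Material: engineered CHO-K1 APJ arrestin reporter cells; amount: 1000 CHO-K1 reporter cells seeded per well; incubation: compound stimulation 90 min at 25 °C, detection 60 min; signal: luminescent beta-gal fragment complementation, chemiluminescent substrate; read-out basis: APJ agonist activity; controls: DMSO-only wells as negative, 10 nM Apelin-13 as positive control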
PKA-R2B activ: activators of PKA-R2B holoenzyme, primary screen, biochemical, fluorescence polarization, Cy5-IP20, human; cAMP-dependent protein kinase catalytic subunit beta (Homo sapiens) + cAMP-dependent …; PKA-R2B holoenzyme dissociation; R2B truncated from residue 108, S112A mutant; 0% DMSO only, 100% 113 µM cGMP; activation, % at 11.4 µM; 340,000 tested, 0.079% active; AID 504700, 2011;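 active = activation above a cutoff set at the mean over all compounds plus 3 SD, cut at about 18% in these data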;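 also: higher means more holoenzyme dissociation and a rise in polarization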
APJ antag conf: APJ antagonists blocking beta-arrestin recruitment, confirmation, cell-based, luminescence, single concentration, uHTS hits; shares compounds with APJ antagonist; antagonist mode; inhibition, % at 20 µM; 950 tested, 66% active; in the data active = inhibition above about 50%
Numbers without * were called inactive; / = no result given. Most compounds without a hit are left out; they make up all but 0.88% or so of the library.

SMILES	CXCR6 block	APJ antagonist	CCR6 antag	PKA-R1A activ	APJ agonist	PKA-R2B activ	APJ antag conf
CC(C(=O)Nc1ccccc1)c1ccc(-c2ccccc2)c(F)c1 (stereo not given)	3	-2	23	-6	-1	-4	/
Cc1n[nH]c(C)c1S(=O)(=O)N1CCC(C(=O)N2CCn3c2nc2ccccc23)CC1	52*	66*	73*	-4	-12	-8	100*
CN(C)CCN(Cc1ccco1)C(=O)c1cc2c(Cl)nc3ccccc3c2s1	3	41*	31	7	-3	6	69*
CCOc1cc(/C=C2\CN(CC)C/C(=C\c3ccc(O)c(OCC)c3)C2=O)ccc1O	24	48*	46	0	-9	-8	101*
CCN(CC)c1nc(C)c(C(=S)Nc2cc([N+](=O)[O-])ccc2Cl)s1	42*	40*	57*	4	-11	2	100*
CCOC(=O)c1c(C)[nH]c(C)c1C(=O)Cn1nnc(-c2ccccc2C)n1	-2	46*	6	-9	7	-3	18
COc1cc(/C=C2\CCC/C(=C\c3ccc(O)c(OC)c3)C2=O)ccc1O	31	40*	49	-1	-8	-1	80*
NC(=O)c1ccccc1OCC(=O)N1CCC(Cc2ccccc2)CC1	-1	43*	8	-1	-1	5	-32
C[C@H](NC(=O)[C@@H]1CCCN1C(=O)[C@@H]1CCCN1)c1ccccc1	-7	/	/	/	/	/	/
CCOC(=O)C(=NCCCN(C)C)NNc1cc(C(F)(F)F)ccc1Cl	-2	7	11	2	-2	-3	/
COC(=O)[C@]12CCCCC=C1N(Cc1ccc(Cl)cc1Cl)C(=O)[C@H](CC(=O)NCC13CC4CC(CC(C4)C1)C3)C2	18	/	/	/	/	/	/
CCN1/C(=C/c2ccc3ccccc3[n+]2CC)C=Cc2ccccc21	55*	54*	61*	1	-2	10	94*
Cc1ccccc1[C@H](NC1c2ccccc2C=Cc2ccccc21)P(=O)(c1ccccc1)c1ccccc1	32	/	/	/	/	/	/
COc1cc(/C=N/NC(=O)c2ccc(NC(=O)C3CCCCC3)cc2)ccc1O	-21	48*	-2	-9	-1	-2	6
CCn1c(-c2ccccc2)ccc(C#N)c1=O	0	50*	5	3	-1	2	47
Cc1ccc(C(=O)N2c3ccccc3N(Cc3ccccc3)C(=O)C2(C)C)cc1	13	-5	33	-19	4	-13	/
Cc1cc(Nc2nc3ccccc3nc2Cl)n(-c2ccc([N+](=O)[O-])cc2)n1	33	49*	56*	-7	-12	5	-2
COc1ccc(C(=O)CC(Nc2ccc([N+](=O)[O-])cc2)c2ccc(OC)cc2)cc1 (stereo not given)	19	15	26	-1	-5	-2	/
COC(=O)c1ccc(N2CCN(S(=O)(=O)c3ccc(C)cc3)CC2)c([N+](=O)[O-])c1	2	14	8	-5	-8	-8	/
O=C(O)CC(CC(=O)N1CCN(C(=O)c2ccco2)CC1)c1ccccc1 (stereo not given)	-8	-5	-8	-15	2	-5	/
Nc1nc(Nc2cccc(F)c2)nc(NCc2ccco2)c1[N+](=O)[O-]	-32	5	33	5	-3	-12	/
O=C(COC(=O)c1cnccn1)c1ccc(Cl)c([N+](=O)[O-])c1	54*	91*	87*	3	-14	-8	140*
COc1ccccc1Oc1cc(-n2nc(C)cc2C)ncn1	0	54*	-3	0	-1	9	9
CCc1ccc(N2CC(C(=O)Nc3nnc(CC)s3)CC2=O)cc1 (stereo not given)	-7	62*	3	0	-2	7	25
Cc1ccc(C(=O)COC(=O)CNC(=O)c2ccc(Br)o2)cc1[N+](=O)[O-]	22	48*	36	-5	-14	-9	66*
SMILES	CXCR6 block	APJ antagonist	CCR6 antag	PKA-R1A activ	APJ agonist	PKA-R2B activ	APJ antag conf
CC(C)N1CCC1(C)C(=O)Nc1nccc2cccnc12 (stereo not given)	0	/	/	/	/	/	/
COc1cc(OC)cc(C(=O)N[C@H](C(=O)OCC(=O)c2ccc(C)c([N+](=O)[O-])c2)C(C)C)c1	18	48*	50*	0	-14	-3	51*
COc1cc(/C=C2/N=C(C3CCCCC3)OC2=O)cc(OC)c1OC	0	42*	-10	1	-1	1	23
Cc1ccc(NC(=O)Cn2nnc(C(=O)Nc3ccc(C)c(C)c3)c2N)cc1	8	55*	2	-8	0	-2	37
COc1cc(C2C(C(=O)c3cccs3)=C(O)C(=O)N2CCN2CCOCC2)cc(OC)c1OC (stereo not given)	4	6	-4	-13	-1	-2	/
Cc1ccc(NC(=S)NCC2CCCO2)cc1 (stereo not given)	-1	45*	11	8	-2	-4	20
O=C1NN(c2ccccc2)C(=O)/C1=C\c1ccc(-c2cc([N+](=O)[O-])ccc2O)o1	43*	46*	62*	3	-11	8	93*
C/C(=N/NC(=O)CN1CCN(Cc2ccccc2Cl)CC1)c1cccs1	1	-11	-10	/	-2	/	/
NS(=O)(=O)c1ccc(NC(=O)COC(=O)CCc2nc3ccccc3c(=O)[nH]2)cc1	6	45*	3	-3	-4	-8	31
Nc1nc2c(c(=O)[nH]1)C(c1ccccc1)C1=C(N2)c2ccccc2C1=O (stereo not given)	19	45*	33	4	-7	-7	39
Cc1ccccc1N=C/C=C1/C=C(c2ccccc2)OC(C)(C)O1	1	5	-4	-9	-3	1	/
C[C@H]1CN([C@@H](C)CO)C(=O)c2cc(Br)cnc2O[C@H]1CN(C)C(=O)Cc1ccccn1	4	/	/	-7	/	-2	/
O=C(COc1ccccc1[N+](=O)[O-])N1CCC(Cc2ccccc2)CC1	-10	15	7	4	-3	0	/
O=C(NCCCN1CCCC1=O)c1ccc(S(=O)(=O)Nc2cccc(C(F)(F)F)c2)cc1	-1	-3	1	-7	-6	-10	/

Screening data deposited in PubChem BioAssay by several laboratories.
